High-throughput results as filed in PubChem.
Only some compounds are listed: those with a hit (about 3.8% of all), similar ones and a draw of the others.
hERG rescue: hERG (human) protection from proarrhythmic block. Q12809. CHO-hERG, FluxOR thallium flux, dofetilide IC70 present. activation (rescue from dofetilide block), less the hit threshold, % at 10 µM. 0.51% of 310,000 active;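 active = activation above the mean of controls blocked by dofetilide plus 5 SD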;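 also: thallium influx through hERG after potassium depolarization seen as dye fluorescence rise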
KCNQ1 act: human KCNQ1 channel potentiation or activation | CHO-K1 KCNQ1, thallium flux FluxOR fluorescence; hits give high values | B-score at 10 µM | 0.35% of 310,000 active | AID 2648;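 active = fluorescence ratio B-score, a plate-corrected score, at least three library SD, with initial intensity B-score within 5 SD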
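System: CHO-K1 cells stably expressing KCNQ1 / Medium: assay buffer for compound exposure, DMSO matched across wells / Reagent: thallium- and potassium-containing depolarizing buffer / Compound: one concentration, matched DMSO / Incubation: 20 min compound pretreatment at room temperature / Measured by: kinetic FluxOR fluorescence, 10 s baseline plus 110 s post-stimulus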
KCNK9 inh-1: human KCNK9 channel inhibition | AID 488922 | 1.2% of 310,000 active | Q9NPC2 | HEK293 KCNK9, FluxOR thallium flux fluorescence; hits give low values | B-score at 10 µM;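 active = ratio B-score over 3 SD below the library mean, with starting fluorescence within 5 SD of its mean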;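 also: negative B-score means less thallium flux so channel inhibition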
KCNK3 inh: human KCNK3 channel inhibition, primary screen; O14649; CHO-KCNK3 thallium flux, FluxOR fluorescence; hits give low values; B-score at 10 µM; 0.84% of 340,000 active; AID 602410;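 active = B-score under library mean minus 4 SD, starting fluorescence ratio at most library mean plus 5 SD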;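 also: more negative B-score means stronger inhibition of thallium flux through KCNK3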
Target sequence (O14649 whole entry, looked up): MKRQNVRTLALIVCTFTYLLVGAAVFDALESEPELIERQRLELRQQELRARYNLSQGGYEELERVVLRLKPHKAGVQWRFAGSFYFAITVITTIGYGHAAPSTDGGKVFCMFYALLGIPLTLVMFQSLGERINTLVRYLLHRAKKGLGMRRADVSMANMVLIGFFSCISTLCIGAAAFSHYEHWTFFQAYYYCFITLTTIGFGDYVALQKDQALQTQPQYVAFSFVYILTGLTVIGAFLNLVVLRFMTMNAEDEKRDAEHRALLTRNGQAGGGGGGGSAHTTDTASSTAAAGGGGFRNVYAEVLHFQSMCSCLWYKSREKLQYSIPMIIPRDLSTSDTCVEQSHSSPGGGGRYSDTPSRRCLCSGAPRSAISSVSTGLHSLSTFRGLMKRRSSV
Kir21 inh: Kir2.1 (mouse) channel inhibition. HEK293-Kir2.1, FluxOR thallium flux fluorescence; hits give low values. B-score at 10 µM. 0.85% of 310,000 active;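 active = fluorescence ratio B-score at or below minus 3 SD of library scores, with starting-brightness B-score within 2 SD, cut at about -4.2 in these data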;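 also: channel flux triggered by added potassium and thallium sulfate stimulus; B-score of peak minus minimum fluorescence over baseline after thallium stimulus; more negative B-score means stronger Kir2.1 block with less thallium influx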
KCNQ1 block: inhibitors of human KCNQ1 potassium channel. P51787. CHO-K1 KCNQ1, FluxOR thallium flux fluorescence; hits give high values. B-score at 10 µM. 1.3% of 310,000 active. AID 2642;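 active = compounds whose thallium flux B-score, printed positive for inhibition, exceeds three library SD while starting fluorescence stays within three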;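 also: channel opened by potassium depolarization with thallium stimulus after 20 min compound exposure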
hERG ctr: counter-screen for Kir2.1 inhibitors: effect on human hERG; shares compounds with Kir21 inh; hERG-expressing cells, thallium flux; inhibition, % at 10 µM; 20% of 320 active; AID 2236;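 also: host cells are CHO cells stably expressing hERG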
KCNK9 inh-2: human KCNK9 off-target activity of Kir2.1 blockers; shares compounds with Kir21 inh; KCNK9-expressing cells, ion flux inhibition; inhibition, % at 10 µM; 5% of 320 active; AID 2329
Kir2-1 patch inh: blocks mouse Kir2.1 current in automated electrophysiology; shares compounds with Kir21 inh; Kir2.1 cells, automated patch-clamp current inhibition; inhibition, % at 25 µM; 71% of 320 active; AID 463252
A number is an active result; – = inactive; · = no result shown. Unless noted, no rule for the calls is given here.

SMILES | hERG rescue | KCNQ1 act | KCNK9 inh-1 | KCNK3 inh | Kir21 inh | KCNQ1 block | hERG ctr | KCNK9 inh-2 | Kir2-1 patch inh
COc1ccc(C(=O)NCC(c2ccccc2)N2CCCC2)cc1S(=O)(=O)N1CCOCC1 (stereo not given) | · | · | · | – | · | · | · | · | ·
CCCCN(CCCNC(=O)CN1C(=O)COc2ccc(S(=O)(=O)N3CCC(C)CC3)cc21)Cc1ccccc1 | – | – | – | – | -5.72 | – | – | – | –
NS(=O)(=O)c1ccc(CCNCc2ccccc2OCc2ccc(Cl)cc2)cc1 | – | – | – | – | -8.25 | – | 65.0% | – | 31.0%
Cc1c(NC(=O)COC(=O)c2ccc(Br)o2)c(=O)n(-c2ccccc2)n1C | – | – | – | – | – | – | – | – | –
CCOc1ccc(CN(C)CC(=O)NCc2ccccc2)cc1 | – | – | – | – | – | – | · | · | ·
COc1ccc(C(=O)NC(=S)N(C)C2CCCCC2)cc1 | – | – | – | – | – | – | · | · | ·
Cc1cc(C)c2cc(C#N)c(N3CCCN(C(=S)NCCCN(C)C)CC3)nc2c1 | – | – | – | – | -6.6 | – | · | · | ·
OC(CN1CCCCC1)Cn1c2ccccc2c2ccccc21 (stereo not given) | – | – | – | – | – | – | · | · | ·
CCOC(=O)c1c(NC(=O)CSc2nnnn2C)sc(C)c1-c1ccc(C)cc1 | – | – | -6.6 | – | – | – | · | · | ·
COc1ccc(Nc2nc(N3CCCC3)c3ccccc3n2)cc1 | – | – | – | – | -11 | – | – | – | 46%
O=C(Nc1ccc2c(c1)OCO2)Nc1ccc2c(c1)OCO2 | – | – | – | – | – | – | · | · | ·
COc1cc(OC)c(OC)cc1CN1CCCC(C(=O)c2ccc3c(c2)OCO3)C1 (stereo not given) | – | – | – | – | – | – | · | · | ·
COc1cc(CNCCc2ccc(F)cc2)ccc1OCc1ccc(Cl)nc1 | – | – | – | – | -8.19 | – | 59.0% | – | 56.2%
Cc1sc(NC(=O)c2ccccc2)c(C(c2ccc(Cl)cc2)N2CCN(CCO)CC2)c1C (stereo not given) | – | – | – | – | – | – | · | · | ·
CC(C)=CCC/C(C)=C/CNC(=O)C[C@H]1C[C@H](C(=O)N2CCCCC2)[C@@]2(C)c3[nH]c4cc(CCC(=O)N(C)C)ccc4c3CCN2C1=O | · | · | · | – | · | · | · | · | ·
Cc1ccc(C(=O)NC(=S)N(C)C2CCCCC2)cc1Br | – | 16 | – | – | – | – | · | · | ·
COc1ccccc1C(CC(=O)Nc1ccc(Cl)cc1)c1ccc(OC(C)C)cc1 (stereo not given) | – | – | – | – | – | – | · | · | ·
O=C(Nc1cccc(-c2nc3ccccc3s2)c1)c1cc(=O)c2ccccc2o1 | – | – | – | – | – | – | · | · | ·
CC(C)C1=NN(C(=O)c2cccnc2)C(O)(C(F)(F)F)C1 (stereo not given) | – | – | – | – | – | – | · | · | ·
Cc1ccc(C(=O)O)cc1N1C(=O)c2cccc3c([N+](=O)[O-])ccc(c23)C1=O | – | – | – | – | – | – | · | · | ·
CCOC(=O)N1CCN(C(=O)c2ccc3c(=O)n(CCC4=CCCCC4)c(=S)[nH]c3c2)CC1 | – | – | – | – | – | – | · | · | ·
Cc1ccc(/C(=N/Nc2nc3ccccc3s2)C2=C(O)c3ccccc3C2=O)cc1 | – | – | – | – | – | 10 | – | – | –
CC(=O)N1CC(C)Sc2ccc(S(=O)(=O)NCc3ccccc3Cl)cc21 (stereo not given) | – | – | – | – | -6.08 | – | – | – | –
C/C=C/c1ccc(OCCCCN(C)Cc2ccccc2)c(OC)c1 | – | – | – | – | -9.9 | – | 62% | – | 46%
Cc1ccc(C(=O)N/C(=C\c2ccc(-c3ccc(Br)cc3)o2)C(=O)NCCCN(C)C)cc1 | – | – | – | – | -10.5 | 8 | 77.0% | – | –
SMILES | hERG rescue | KCNQ1 act | KCNK9 inh-1 | KCNK3 inh | Kir21 inh | KCNQ1 block | hERG ctr | KCNK9 inh-2 | Kir2-1 patch inh
CN(C)c1ccc(CNC(=O)c2cc(S(=O)(=O)N3CCOCC3)cn2C)cc1 | – | – | – | – | – | – | · | · | ·
COc1ccc(CN(C)CC(O)COC(c2ccccc2)c2ccccc2)c(OC)c1OC (stereo not given) | – | – | – | – | -5.95 | – | 69.0% | – | –
CCOC(=O)C1=NN(C(=O)c2ccc(OC)cc2)C(O)(c2ccc(Cl)cc2)C1 (stereo not given) | 39.9 | 56 | – | – | – | – | · | · | ·
CC(/C=N/n1c(-c2ccc(Cl)cc2)n[nH]c1=S)=C\c1ccco1 | – | 9 | – | – | – | – | · | · | ·
CN(C)S(=O)(=O)N(Cc1ccc(Br)cc1)c1ccccc1 | – | – | -7.4 | – | – | – | · | · | ·
COc1ccc2ccccc2c1CNCc1ccc(C)cc1 | – | – | – | – | -9.1 | – | – | – | 41%
COCCNC(=O)c1c(CSc2ccccc2)noc1C(=O)NCc1ccccc1 | – | – | – | – | – | – | · | · | ·
Cc1ccc(NC(=O)COC(=O)CN2CCCCCC2=O)cc1C | · | · | · | – | · | · | · | · | ·
COc1cccc(NC(=O)c2ccc3c(c2)OCO3)c1 | – | – | – | – | – | – | · | · | ·
CNC(=S)N1CCn2cccc2C1c1cc(OC)c(OC)c(OC)c1 (stereo not given) | – | – | – | – | – | – | · | · | ·
CN(C)c1ccc(N2C(=O)CSC2=S)cc1 | 6.8 | – | – | – | – | – | · | · | ·
Clc1ccc(OCCOCCNCc2ccccc2)cc1Cl | – | – | – | – | -8.65 | – | 51.0% | – | 42.3%
CCN(CC)S(=O)(=O)c1ccc(/C=C/C(=O)OCC(=O)N(C)C)cc1 | – | – | – | – | – | – | · | · | ·
O=C(CCCCCN1C(=O)[C@@H]2Cc3ccccc3CN2C1=O)Nc1ccccc1F | – | – | – | – | – | – | · | · | ·
CCC1Oc2ccccc2N(CC(=O)NCCCN2CCC(C)CC2)C1=O (stereo not given) | 5.5 | – | – | – | – | – | · | · | ·
CCOc1cc(/C=N/O)ccc1OS(=O)(=O)c1ccc(C)cc1 | – | – | – | – | -7.52 | – | – | – | 6.7%
CCCCN1CCc2c1nc1ccc(Br)cc1c2N | – | – | – | – | -11.2 | – | – | – | 12.5%
CCn1c(CSc2nc3ccccc3s2)nnc1SCC(=O)OC(C)(C)C | – | – | – | – | -8.65 | – | – | – | 30.9%
CCc1nc(C)cn1S(=O)(=O)c1cc(Cl)c(OC)cc1Cl | – | – | – | – | -10.4 | – | – | – | 51.4%
Cc1ccc(NC(=S)NC(=O)c2cncc(Br)c2)cc1Cl | 8.8 | – | – | – | – | – | · | · | ·
Cc1cc(N/N=C/c2ccc(F)cc2)nc(NCc2ccccc2)n1 | – | – | – | – | – | – | · | · | ·
O=C(CSCc1ccc(Cl)cc1)c1ccco1 | – | – | – | · | – | – | · | · | ·
CC1=C(C(=O)OC(C)C)C(c2ccc(F)cc2)NC(=O)N1 (stereo not given) | – | – | – | – | – | – | · | · | ·
